From paper PMC10693208 (Evolutionary Bioinformatics Online, 2023)
pIC50: −log10 of the molar value. “And” between values parts separate entries of the source, which are not always exact repeats. Equal entries are not always repeated. Where two headings read alike, the source gives them in different places.

Columns and labels:
EGFR^WT = EGFR^WT (Homo sapiens, UniProt P00533); assay: In vitro EGFR kinase inhibition; assay type: biochemical
HCT-116 cells [1] = assay: MTT cytotoxicity, HCT-116; assay type: cell-based, human
HCT-116 cells [2] = assay: Flow cytometric analysis of apoptosis; assay type: cell-based, human
Casp3 = assay: RT-PCR, Casp3 level in HCT-116 cells; assay type: cell-based, human; conditions: HCT-116 treated with 23.3 µM, vs control cells = 1
Procedure, shortened: (§1)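 Total RNA extracted from HCT-116 cells after test compound exposure using a commercial extraction kit. Transcript levels were measured by RT-PCR with SYBR Green master mix. Expression was compared with untreated control cells, taken as 1, and reported as fold change.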

Bcl-2 = assay: RT-PCR, Bcl-2 level in HCT-116 cells; assay type: cell-based, human
EGFR^T790M = EGFR^T790M (Homo sapiens, UniProt P00533, T790M); assay: In vitro EGFR kinase inhibition; assay type: biochemical
Chain of EGFR^T790M (P00533 25-1210 T790M): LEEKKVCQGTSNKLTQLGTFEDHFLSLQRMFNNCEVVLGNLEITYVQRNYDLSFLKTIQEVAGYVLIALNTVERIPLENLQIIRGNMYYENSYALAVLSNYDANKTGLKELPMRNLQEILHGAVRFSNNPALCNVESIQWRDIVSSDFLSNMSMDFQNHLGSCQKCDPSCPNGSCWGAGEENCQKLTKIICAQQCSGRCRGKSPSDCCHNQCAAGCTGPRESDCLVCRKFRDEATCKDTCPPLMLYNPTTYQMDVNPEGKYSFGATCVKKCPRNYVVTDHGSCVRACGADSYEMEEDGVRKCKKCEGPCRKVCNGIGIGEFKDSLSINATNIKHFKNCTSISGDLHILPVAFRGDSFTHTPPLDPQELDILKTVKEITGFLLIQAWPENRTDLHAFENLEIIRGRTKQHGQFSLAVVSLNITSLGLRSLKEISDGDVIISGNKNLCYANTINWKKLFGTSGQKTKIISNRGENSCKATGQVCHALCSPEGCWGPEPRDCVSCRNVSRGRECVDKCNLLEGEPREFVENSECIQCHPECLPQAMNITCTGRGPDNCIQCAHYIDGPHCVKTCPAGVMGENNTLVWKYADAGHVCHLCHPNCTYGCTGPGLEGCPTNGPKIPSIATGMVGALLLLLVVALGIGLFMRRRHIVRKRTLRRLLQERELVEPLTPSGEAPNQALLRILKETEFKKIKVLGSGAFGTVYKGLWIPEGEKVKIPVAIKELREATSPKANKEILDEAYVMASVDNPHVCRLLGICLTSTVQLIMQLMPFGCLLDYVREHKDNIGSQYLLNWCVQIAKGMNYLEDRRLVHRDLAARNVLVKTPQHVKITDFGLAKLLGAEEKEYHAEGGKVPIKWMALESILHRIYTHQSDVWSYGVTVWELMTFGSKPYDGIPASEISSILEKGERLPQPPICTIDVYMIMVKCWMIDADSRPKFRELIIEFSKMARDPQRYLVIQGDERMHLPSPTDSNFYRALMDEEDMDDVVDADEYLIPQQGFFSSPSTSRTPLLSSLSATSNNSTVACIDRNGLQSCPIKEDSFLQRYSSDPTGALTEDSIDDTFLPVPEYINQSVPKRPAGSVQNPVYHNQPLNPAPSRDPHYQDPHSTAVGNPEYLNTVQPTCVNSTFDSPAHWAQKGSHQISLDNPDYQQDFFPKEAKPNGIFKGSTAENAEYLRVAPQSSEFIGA

BAX = assay: RT-PCR, BAX level in HCT-116 cells; assay type: cell-based, human; conditions: HCT-116 treated with 23.3 µM, vs control cells = 1
Procedure, shortened: as §1

H1975 cells = assay: MTT cytotoxicity, H1975; assay type: cell-based; conditions: Homo sapiens, NCI-H1975, read-out: H1975 IC50
Casp9 = assay: RT-PCR, Casp9 level in HCT-116 cells; assay type: cell-based, human; conditions: HCT-116 treated with 23.3 µM, vs control cells = 1
Procedure, shortened: as §1

[3] = Homo sapiens, HCT-116, read-out: HCT-116 IC50, MTT, erlotinib as reference
[4] = read-out: HCT-116 IC50, MTT, erlotinib as reference

Chain of EGFR^WT (P00533 25-1210): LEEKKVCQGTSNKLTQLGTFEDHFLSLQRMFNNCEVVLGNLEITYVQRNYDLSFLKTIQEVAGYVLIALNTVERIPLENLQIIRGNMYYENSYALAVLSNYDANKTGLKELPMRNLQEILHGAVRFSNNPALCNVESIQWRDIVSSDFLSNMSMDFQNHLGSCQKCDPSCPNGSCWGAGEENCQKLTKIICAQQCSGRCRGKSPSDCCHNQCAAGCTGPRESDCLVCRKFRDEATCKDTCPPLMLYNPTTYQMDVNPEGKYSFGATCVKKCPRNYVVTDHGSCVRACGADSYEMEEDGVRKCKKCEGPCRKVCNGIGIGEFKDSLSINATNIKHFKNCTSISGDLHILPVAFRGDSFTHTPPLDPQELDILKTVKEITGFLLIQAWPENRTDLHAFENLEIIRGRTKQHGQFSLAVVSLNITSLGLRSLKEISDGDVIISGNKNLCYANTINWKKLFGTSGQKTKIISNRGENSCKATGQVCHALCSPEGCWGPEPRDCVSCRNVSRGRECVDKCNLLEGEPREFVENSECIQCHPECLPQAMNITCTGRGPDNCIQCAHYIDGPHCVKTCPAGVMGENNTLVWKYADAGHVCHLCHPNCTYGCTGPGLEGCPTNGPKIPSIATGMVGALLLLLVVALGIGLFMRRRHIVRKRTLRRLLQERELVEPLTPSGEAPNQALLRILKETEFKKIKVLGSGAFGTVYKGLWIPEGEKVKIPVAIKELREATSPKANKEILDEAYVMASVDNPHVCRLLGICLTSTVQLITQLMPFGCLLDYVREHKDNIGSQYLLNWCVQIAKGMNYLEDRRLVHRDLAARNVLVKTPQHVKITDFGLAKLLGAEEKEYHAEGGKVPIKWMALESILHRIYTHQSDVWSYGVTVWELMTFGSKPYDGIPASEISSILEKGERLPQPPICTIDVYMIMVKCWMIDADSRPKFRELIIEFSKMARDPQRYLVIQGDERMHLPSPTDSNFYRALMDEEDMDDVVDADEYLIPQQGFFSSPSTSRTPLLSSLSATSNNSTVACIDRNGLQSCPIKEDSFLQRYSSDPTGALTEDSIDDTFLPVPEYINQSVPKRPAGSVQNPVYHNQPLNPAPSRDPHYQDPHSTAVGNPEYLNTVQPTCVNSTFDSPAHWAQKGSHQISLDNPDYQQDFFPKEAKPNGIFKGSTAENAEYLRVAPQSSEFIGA

| Compound | pIC50 (EGFR^WT) | pIC50 (HCT-116 cells [1]; [3]) | selectivity index (SI), HCT-116 (HCT-116 cells [1]; SI = IC50 normal cells (Vero) / IC50 cancer cells) | pIC50 (HCT-116 cells [1]; [4]) | increase of the total percentage of apoptotic cells vs control (HCT-116 cells [2]; HCT-116) | Apoptosis, Early (HCT-116 cells [2]; HCT-116, 72 h, Annexin V/PI) | Apoptosis, Late (HCT-116 cells [2]; HCT-116, 72 h, Annexin V/PI) | Necrosis (HCT-116 cells [2]; HCT-116, 72 h, Annexin V/PI) | RT-PCR Fold change Casp3 (Casp3) | Bcl-2 reduction compared to the control (Bcl-2; HCT-116, reduction factor) | RT-PCR Fold change Bcl-2 (Bcl-2; HCT-116 treated with 23.3 µM, vs control cells = 1) | pIC50 (EGFR^T790M) | RT-PCR Fold change BAX (BAX) | pIC50 (H1975 cells) | RT-PCR Fold change Casp9 (Casp9) |
| --- | --- | --- | --- | --- | --- | --- | --- | --- | --- | --- | --- | --- | --- | --- | --- |
| Cn1cnc2c1c(=O)n(CC(=O)Nc1c(Cl)cccc1Cl)c(=O)n2C [Compound T-1-DOCA, N-(2,6-Dichlorophenyl)-2-(3,7-dimethyl-2,6-dioxo-2,3,6,7-tetrahydro-1H-purin-1-yl)acetamide] | 7.24 | 4.63 | 4.1 | 4.63 | ~10 folds | 8.55% | 18.07% | 3.09% | 3.8 and 3.829 | 2 fold | 0.521 | 6.57 | 5.522 | 4.85 | 2.2 and 2.238 |
| C#Cc1cccc(Nc2ncnc3cc(OCCOC)c(OCCOC)cc23)c1 [Erlotinib, reference compound] |  | 4.75 |  | 4.75 |  |  |  |  |  |  |  |  |  |  |  |
